Results: ChEMBL document CHEMBL1944596, “7,8-dichloro-1-oxo-β-carbolines as a versatile scaffold for the development of potent and selective kinase inhibitors with unusual binding modes” (J Med Chem, 2012)

Columns and labels:
[1] = target: Tyrosine-protein kinase Fes/Fps (Homo sapiens) (UniProt P07332); experiment: Binding affinity to FES assessed as change in thermal denaturation at 10 uM by thermal stability shift assay
In short: (§1)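 Each compound was screened across a kinase panel by thermal stability shift assay. The read-out was the shift in protein melting temperature (ΔTm, in °C) relative to the unliganded kinase. A ΔTm of 4.0 °C served as the hit cutoff.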

[2] = target: T1, Cyclin-G-associated kinase (Homo sapiens) (UniProt O14976); experiment: Binding affinity to GAK assessed as change in thermal denaturation at 10 uM by thermal stability shift assay; in short: as §1
T1 sequence (whole entry): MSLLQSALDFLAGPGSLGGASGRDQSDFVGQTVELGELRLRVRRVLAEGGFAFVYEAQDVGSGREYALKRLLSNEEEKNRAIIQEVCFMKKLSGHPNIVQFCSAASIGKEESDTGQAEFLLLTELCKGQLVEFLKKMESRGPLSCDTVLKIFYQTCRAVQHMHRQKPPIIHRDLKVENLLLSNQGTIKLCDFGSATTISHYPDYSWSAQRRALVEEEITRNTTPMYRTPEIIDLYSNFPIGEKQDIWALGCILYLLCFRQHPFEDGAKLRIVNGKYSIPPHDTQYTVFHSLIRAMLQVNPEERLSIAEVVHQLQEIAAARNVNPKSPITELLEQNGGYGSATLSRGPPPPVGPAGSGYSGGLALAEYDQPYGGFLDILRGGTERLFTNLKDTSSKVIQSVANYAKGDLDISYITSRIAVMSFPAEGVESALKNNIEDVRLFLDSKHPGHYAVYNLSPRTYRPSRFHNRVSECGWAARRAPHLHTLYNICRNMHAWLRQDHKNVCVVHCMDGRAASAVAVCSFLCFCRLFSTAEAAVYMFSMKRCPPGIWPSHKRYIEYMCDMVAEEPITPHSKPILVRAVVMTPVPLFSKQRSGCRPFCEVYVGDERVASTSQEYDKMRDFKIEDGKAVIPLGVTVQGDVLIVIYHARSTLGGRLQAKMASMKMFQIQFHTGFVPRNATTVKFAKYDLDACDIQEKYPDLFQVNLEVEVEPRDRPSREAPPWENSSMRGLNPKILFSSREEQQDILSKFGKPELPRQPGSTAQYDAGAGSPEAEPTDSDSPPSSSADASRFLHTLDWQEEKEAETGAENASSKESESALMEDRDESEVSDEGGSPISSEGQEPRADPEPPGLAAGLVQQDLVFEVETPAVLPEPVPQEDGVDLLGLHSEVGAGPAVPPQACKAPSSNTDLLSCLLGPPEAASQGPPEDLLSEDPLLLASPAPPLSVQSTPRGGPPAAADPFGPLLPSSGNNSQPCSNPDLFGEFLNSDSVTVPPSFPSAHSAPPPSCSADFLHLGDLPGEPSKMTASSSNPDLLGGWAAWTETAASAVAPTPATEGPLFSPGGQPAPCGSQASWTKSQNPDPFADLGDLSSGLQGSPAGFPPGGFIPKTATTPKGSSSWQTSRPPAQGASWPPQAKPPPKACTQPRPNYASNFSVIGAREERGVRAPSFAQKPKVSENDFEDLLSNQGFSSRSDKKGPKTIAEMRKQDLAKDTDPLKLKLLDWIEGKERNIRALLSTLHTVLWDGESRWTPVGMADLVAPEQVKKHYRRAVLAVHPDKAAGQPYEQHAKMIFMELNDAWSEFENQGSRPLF

[3] = target: T2, Myosin light chain kinase family member 4 (Homo sapiens) (UniProt Q86YV6); experiment: Binding affinity to SGK085 assessed as change in thermal denaturation at 10 uM by thermal stability shift assay; in short: as §1
T2 sequence (whole entry): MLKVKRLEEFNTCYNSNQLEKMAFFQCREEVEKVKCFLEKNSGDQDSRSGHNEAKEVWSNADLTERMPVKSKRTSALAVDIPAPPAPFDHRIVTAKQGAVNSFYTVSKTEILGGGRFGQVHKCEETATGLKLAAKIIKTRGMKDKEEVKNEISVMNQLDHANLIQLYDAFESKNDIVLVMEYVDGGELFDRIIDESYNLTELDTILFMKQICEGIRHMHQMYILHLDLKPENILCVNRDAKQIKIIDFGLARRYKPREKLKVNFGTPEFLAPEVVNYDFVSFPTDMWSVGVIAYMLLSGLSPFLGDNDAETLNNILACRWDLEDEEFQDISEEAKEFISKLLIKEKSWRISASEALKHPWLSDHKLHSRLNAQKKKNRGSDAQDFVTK

[4] = target: Serine/threonine-protein kinase pim-1 (Homo sapiens, UniProt P11309); experiment: Binding affinity to PIM1 assessed as change in thermal denaturation at 10 uM by thermal stability shift assay; in short: as §1
Serine/threonine-protein kinase pim-1, sequence (P11309 whole entry, looked up): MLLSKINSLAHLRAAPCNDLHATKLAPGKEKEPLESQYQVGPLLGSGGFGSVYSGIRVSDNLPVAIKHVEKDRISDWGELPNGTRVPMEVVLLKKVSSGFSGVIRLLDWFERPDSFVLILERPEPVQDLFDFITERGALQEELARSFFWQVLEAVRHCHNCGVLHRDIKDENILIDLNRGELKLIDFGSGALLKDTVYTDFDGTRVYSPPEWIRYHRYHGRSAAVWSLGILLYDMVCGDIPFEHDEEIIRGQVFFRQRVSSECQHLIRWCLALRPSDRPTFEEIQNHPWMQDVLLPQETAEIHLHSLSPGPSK

[5] = target: Serine/threonine-protein kinase pim-2 (Homo sapiens, UniProt Q9P1W9); experiment: Binding affinity to PIM2 assessed as change in thermal denaturation at 10 uM by thermal stability shift assay; in short: as §1
Serine/threonine-protein kinase pim-2, sequence (Q9P1W9 whole entry, looked up): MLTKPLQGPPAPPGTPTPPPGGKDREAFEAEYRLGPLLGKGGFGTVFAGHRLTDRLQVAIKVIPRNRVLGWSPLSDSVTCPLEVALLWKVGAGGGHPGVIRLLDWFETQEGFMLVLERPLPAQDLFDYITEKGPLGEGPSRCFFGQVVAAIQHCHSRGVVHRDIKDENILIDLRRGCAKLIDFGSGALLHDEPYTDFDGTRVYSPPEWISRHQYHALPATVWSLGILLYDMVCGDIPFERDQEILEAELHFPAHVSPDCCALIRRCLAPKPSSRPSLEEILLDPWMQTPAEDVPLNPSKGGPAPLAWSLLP

[6] = target: Serine/threonine-protein kinase pim-3 (Homo sapiens, UniProt Q86V86); experiment: Binding affinity to PIM3 assessed as change in thermal denaturation at 10 uM by thermal stability shift assay; in short: as §1
[7] = target: Serine/threonine-protein kinase PLK1 (Homo sapiens) (UniProt P53350); experiment: Binding affinity to PLK1 assessed as change in thermal denaturation at 10 uM by thermal stability shift assay; in short: as §1
Serine/threonine-protein kinase PLK1 (Homo sapiens), sequence (P53350 whole entry): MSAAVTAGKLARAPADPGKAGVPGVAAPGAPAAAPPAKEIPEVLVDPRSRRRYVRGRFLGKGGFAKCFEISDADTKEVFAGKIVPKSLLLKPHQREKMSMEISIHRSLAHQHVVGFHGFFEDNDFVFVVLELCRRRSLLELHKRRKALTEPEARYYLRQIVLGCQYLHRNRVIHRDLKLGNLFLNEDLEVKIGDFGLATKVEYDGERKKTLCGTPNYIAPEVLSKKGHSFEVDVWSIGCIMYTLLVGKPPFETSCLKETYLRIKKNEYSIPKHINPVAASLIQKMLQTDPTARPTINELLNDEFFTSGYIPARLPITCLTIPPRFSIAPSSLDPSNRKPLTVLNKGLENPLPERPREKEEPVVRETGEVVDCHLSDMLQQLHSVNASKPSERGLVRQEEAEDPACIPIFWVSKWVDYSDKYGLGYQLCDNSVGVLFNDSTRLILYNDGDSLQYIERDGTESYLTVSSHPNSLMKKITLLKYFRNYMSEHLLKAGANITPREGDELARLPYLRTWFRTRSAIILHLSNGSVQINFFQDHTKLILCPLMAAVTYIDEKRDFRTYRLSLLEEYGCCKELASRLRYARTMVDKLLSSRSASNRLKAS

[8] = target: T3, cAMP-dependent protein kinase catalytic subunit PRKX (Homo sapiens) (UniProt P51817); experiment: Binding affinity to PRKX assessed as change in thermal denaturation at 10 uM by thermal stability shift assay; in short: as §1
T3 sequence (whole entry): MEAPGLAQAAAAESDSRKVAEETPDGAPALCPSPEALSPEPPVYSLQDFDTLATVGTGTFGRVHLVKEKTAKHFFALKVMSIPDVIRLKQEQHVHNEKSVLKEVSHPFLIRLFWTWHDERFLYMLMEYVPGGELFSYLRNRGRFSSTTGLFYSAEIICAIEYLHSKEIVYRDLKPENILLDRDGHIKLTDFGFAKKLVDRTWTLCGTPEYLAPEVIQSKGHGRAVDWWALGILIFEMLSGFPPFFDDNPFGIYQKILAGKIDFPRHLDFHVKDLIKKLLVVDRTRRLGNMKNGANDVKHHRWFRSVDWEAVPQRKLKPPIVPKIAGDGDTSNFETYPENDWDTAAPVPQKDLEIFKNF

[9] = target: Serine/threonine-protein kinase 33 (Homo sapiens) (UniProt Q9BYT3); experiment: Binding affinity to STK33 assessed as change in thermal denaturation at 10 uM by thermal stability shift assay; in short: as §1
Serine/threonine-protein kinase 33 (Homo sapiens), sequence (Q9BYT3 whole entry, looked up): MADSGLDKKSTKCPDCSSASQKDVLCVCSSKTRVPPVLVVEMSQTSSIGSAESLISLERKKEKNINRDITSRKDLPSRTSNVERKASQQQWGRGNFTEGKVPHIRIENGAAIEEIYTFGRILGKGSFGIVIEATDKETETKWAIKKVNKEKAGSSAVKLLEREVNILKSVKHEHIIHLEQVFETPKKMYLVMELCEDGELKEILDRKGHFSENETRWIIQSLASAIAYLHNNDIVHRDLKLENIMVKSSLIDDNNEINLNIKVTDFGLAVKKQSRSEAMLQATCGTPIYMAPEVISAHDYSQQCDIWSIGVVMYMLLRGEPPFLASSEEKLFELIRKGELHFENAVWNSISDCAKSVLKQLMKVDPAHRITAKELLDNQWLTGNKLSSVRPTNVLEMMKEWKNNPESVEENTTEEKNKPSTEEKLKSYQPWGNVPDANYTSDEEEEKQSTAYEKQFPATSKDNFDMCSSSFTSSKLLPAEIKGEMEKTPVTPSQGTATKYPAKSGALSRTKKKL

[10] = target: AP2-associated protein kinase 1 (Homo sapiens) (UniProt Q2M2I8); experiment: Binding affinity to AAK1 assessed as change in thermal denaturation at 10 uM by thermal stability shift assay; in short: as §1
AP2-associated protein kinase 1 (Homo sapiens), sequence (Q2M2I8 whole entry, looked up): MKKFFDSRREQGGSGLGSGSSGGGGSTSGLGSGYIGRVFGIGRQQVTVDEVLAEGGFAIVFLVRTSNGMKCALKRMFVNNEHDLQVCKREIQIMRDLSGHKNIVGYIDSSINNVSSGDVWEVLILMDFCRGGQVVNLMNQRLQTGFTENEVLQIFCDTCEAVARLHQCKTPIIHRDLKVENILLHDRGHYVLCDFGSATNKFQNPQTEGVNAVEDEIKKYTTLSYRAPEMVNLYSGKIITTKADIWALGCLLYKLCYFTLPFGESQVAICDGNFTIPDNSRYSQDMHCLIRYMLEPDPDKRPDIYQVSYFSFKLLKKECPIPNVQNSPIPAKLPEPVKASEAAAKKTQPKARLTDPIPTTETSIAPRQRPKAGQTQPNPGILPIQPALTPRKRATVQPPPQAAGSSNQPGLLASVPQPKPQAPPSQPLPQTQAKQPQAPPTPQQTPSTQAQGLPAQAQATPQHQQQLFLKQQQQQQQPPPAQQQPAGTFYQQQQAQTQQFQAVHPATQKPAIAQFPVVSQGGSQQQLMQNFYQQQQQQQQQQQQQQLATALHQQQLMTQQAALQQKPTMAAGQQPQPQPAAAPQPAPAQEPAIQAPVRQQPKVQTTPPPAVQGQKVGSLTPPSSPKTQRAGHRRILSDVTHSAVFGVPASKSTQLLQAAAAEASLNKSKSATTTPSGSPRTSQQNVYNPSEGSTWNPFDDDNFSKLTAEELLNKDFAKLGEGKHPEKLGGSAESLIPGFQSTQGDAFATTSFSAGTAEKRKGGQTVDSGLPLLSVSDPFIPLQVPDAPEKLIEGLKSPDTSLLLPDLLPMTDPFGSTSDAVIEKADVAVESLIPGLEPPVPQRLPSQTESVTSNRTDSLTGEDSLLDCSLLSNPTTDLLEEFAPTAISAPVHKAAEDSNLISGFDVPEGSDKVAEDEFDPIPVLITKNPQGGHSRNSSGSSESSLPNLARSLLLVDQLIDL

[11] = target: Dual specificity protein kinase CLK4 (Homo sapiens) (UniProt Q9HAZ1); experiment: Binding affinity to CLK4 assessed as change in thermal denaturation at 10 uM by thermal stability shift assay; in short: as §1
Dual specificity protein kinase CLK4 (Homo sapiens), sequence (Q9HAZ1 whole entry, looked up): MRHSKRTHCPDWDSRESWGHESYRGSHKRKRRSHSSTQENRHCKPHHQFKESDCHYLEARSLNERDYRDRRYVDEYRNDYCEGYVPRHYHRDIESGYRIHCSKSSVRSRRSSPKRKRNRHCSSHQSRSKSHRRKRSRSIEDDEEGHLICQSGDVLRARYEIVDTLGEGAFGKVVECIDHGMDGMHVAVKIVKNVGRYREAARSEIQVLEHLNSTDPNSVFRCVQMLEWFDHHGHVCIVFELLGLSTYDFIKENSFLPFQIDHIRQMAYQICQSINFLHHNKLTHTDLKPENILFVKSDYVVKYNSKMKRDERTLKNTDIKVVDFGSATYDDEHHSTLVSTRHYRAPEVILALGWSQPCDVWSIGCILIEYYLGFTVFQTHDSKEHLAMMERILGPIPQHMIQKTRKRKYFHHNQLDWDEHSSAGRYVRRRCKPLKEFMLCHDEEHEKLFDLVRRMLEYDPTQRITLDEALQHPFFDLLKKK

[12] = target: Casein kinase II subunit alpha' (Homo sapiens) (UniProt P19784); experiment: Binding affinity to CK2alpha2 assessed as change in thermal denaturation at 10 uM by thermal stability shift assay; in short: as §1
Casein kinase II subunit alpha' (Homo sapiens), sequence (P19784 whole entry, looked up): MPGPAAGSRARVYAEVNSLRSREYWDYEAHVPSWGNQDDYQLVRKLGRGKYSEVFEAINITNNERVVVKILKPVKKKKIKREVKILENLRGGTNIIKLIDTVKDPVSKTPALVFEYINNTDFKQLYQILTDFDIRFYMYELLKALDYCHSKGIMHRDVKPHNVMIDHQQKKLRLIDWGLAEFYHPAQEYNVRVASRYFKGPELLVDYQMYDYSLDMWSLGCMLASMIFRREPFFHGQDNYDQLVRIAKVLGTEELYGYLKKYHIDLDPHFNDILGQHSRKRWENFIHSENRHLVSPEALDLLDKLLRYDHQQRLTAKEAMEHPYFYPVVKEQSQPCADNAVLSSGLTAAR

Tyrosine-protein kinase Fes/Fps (Homo sapiens), sequence (P07332 whole entry): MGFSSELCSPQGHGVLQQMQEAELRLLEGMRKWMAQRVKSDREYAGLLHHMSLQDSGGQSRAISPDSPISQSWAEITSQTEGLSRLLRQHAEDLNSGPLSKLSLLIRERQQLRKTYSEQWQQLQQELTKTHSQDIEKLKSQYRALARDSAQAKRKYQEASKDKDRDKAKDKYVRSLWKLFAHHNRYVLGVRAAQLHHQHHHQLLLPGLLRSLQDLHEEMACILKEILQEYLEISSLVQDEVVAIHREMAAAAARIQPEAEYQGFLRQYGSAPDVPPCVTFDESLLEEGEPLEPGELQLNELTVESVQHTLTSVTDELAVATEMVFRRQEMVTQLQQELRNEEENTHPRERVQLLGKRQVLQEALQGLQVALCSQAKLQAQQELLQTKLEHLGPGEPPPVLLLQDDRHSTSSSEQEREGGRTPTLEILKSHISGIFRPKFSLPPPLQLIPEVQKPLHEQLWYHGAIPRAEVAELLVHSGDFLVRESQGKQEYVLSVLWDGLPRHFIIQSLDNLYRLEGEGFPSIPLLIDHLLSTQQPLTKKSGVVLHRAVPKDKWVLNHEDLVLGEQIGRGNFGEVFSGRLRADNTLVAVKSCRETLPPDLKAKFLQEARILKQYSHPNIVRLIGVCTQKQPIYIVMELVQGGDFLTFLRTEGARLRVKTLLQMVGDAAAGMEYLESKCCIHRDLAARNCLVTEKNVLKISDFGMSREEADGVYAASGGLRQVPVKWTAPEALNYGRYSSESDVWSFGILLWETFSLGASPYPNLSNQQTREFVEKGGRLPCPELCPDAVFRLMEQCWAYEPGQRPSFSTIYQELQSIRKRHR

ΔTm [1]: 0 °C | ΔTm [2]: 1.3 °C | ΔTm [3]: 0.5 °C | ΔTm [4]: 4.8 °C | ΔTm [5]: 2.2 °C | ΔTm [6]: 4.7 °C | ΔTm [7]: 0.8 °C | ΔTm [8]: 1.4 °C | ΔTm [9]: 0.7 °C | ΔTm [10]: 2.6 °C | ΔTm [11]: 2.8 °C | ΔTm [12]: 1 °C
SMILES: Cn1c2c(c3ccc(Cl)c(Cl)c31)C(C#N)C1(CCOCC1)NC2=O (configuration not stated)
